Data set [1] has as its system RD. The data set is described as follows: Cytotoxicity against human RD cells. It counts as cell-based.
The test system of data set [2] is Enterovirus A71. The data set is described as follows: Antiviral activity against Human enterovirus 71 in human rhabdomyosarcoma cells assessed as virus-induced cell death after 72 hrs. The settings on record: Enterovirus A. It counts as functional, organism-based. In outline: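 RD cells seeded at 1.1×10^5 cells/mL in DMEM with 10% FBS, grown 24-30 h at 37 °C to about 90% confluence. Virus (100 TCID50) mixed with test compound was adsorbed 1 h at 35 °C, then overlaid with DMEM, 2% FBS, 0.1% DMSO for 72 h at 35 °C. Formaldehyde fixation, crystal violet stain, A570. EC50 is 50% reduction of virus-induced cell death versus virus control. Triplicate, at least twice.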

The nature of data set [3]: Inhibition of Human enterovirus 71 TW/2231/98 recombinant protease 3C expressed in Escherichia coli JM109 competent cells. Details: species or system Enterovirus A71. In outline: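 His-tagged EV71 3C protease expressed in E. coli […] and purified on Ni–NTA. Fluorescence read at 538 nm with excitation at 355 nm. Initial velocities over the first 5 min were plotted against inhibitor concentration and fitted to a hyperbolic activity equation to give IC50.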

Data set [4] is described as follows: Selectivity index, ratio of CC50 for human RD cells to EC50 for Human enterovirus 71. The class given is toxicity, cell-based. Particulars: for selectivity ratio: RD cells, read-out: Ratio CC50/EC50.
Data set [5] relates to RD. Put plainly: Inhibition of Human enterovirus 71 TW/2231/98 recombinant protease 3C in human RD cells at 0.01 to 1 uM after 48 hrs by Western blotting. The class given is cell-based. Particulars: Enterovirus A71. In a few lines: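 Confluent RD cells in DMEM with 10% fetal calf serum were infected with EV71 TW/2231/98 at MOI 0.01 with or without compound at 0.01–1 μM. After 48 h, total lysates were run on 12% SDS–PAGE and blotted with mouse monoclonal anti-3C and anti-β-actin antibodies. Detection used an HRP anti-mouse secondary (1:2000) and ECL.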
On the technique in general: Immunoblotting shows a protein as a band on a membrane.

The nature of data set [6]: (§1) Inhibition of Human enterovirus 71 TW/2231/98 recombinant protease 3C expressed in Escherichia coli JM109 competent cells by time dependent assay. Details: species or system Enterovirus A71. In a few lines:
(§2)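 Time-dependent inactivation: 0.5 μM 3C protease incubated with 1–10 μM inhibitor in the fluorogenic peptide assay (10 mM MES pH 6.5, 25 °C). Activity loss versus incubation time was fitted to a single exponential to give kobs. Half-life (ln2/kobs) was replotted against reciprocal inhibitor concentration to give kinact and Ki.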

Data set [7] deals with Enterovirus A71. The data set is described as §1. In a few lines:
as §2

Data set [8] deals with Echovirus E6. Put plainly: Antiviral activity against Human echovirus 6. It counts as functional, organism-based. Particulars: Enterovirus B.
For data set [9], the system named is Echovirus E9. The data set is described as follows: Antiviral activity against Human echovirus 9. The class given is functional, organism-based. Particulars: Enterovirus B.

Activity calls are given as the source filed them. No cut-off for these calls is given here.

The values below come from ChEMBL document CHEMBL1155789, “Design, synthesis, and evaluation of 3C protease inhibitors as anti-enterovirus 71 agents” (Bioorg Med Chem, 2008).

As usually defined, the CC50 is the concentration that lowers cell viability or growth by half. Read a high CC50 as better tolerance by the cells. One may read the EC50 as the concentration giving half of the maximal effect. One may read the IC50 as the concentration at which inhibition is half-maximal.

In data set [1], `O=C[C@H](C[C@@H]1CCNC1=O)NC(=O)[C@H](Cc1ccccc1)NC(=O)/C=C/c1ccc(Cl)cc1F` had a CC50 of 5100 nM. For the same molecule, the EC50 in data set [2] is 7 nM. The IC50 in data set [3] was under 500 nM. For the same molecule, in [4] (rd), the “Ratio CC50/EC50” value is 714.
The molecule `O=C[C@H](C[C@@H]1CCNC1=O)NC(=O)[C@H](Cc1ccccc1)NC(=O)/C=C/c1ccc2c(c1)OCO2` gave a CC50 in data set [1] of over 25000 nM. The EC50 in [2] was 160 nM. In addition, in [3], the IC50 was under 500 nM.
In data set [1], `CN(C)c1ccc(/C=C/C(=O)N[C@@H](Cc2ccccc2)C(=O)N[C@H](C=O)C[C@@H]2CCNC2=O)cc1` came in with a CC50 of over 25000 nM. Also, in data set [2], the EC50 came out at 18 nM. In addition, in data set [3], the IC50 is under 500 nM. Further, the selectivity ratio in data set [4] was over 1000.
With `CCOC(=O)/C=C/[C@H](C[C@@H]1CCNC1=O)NC(=O)[C@H](Cc1ccccc1)NC(=O)OC(C)(C)C`, in data set [2], the EC50 is over 20000 nM. The IC50 in data set [3] is over 20000 nM.
`Cc1cc(/C=C/C(=O)N[C@@H](Cc2ccccc2)C(=O)N[C@H](C=O)C[C@@H]2CCNC2=O)no1`: the CC50 in data set [1] is over 25000 nM. For the same molecule, in data set [2], the EC50 stood at 940 nM. In addition, the IC50 in [3] is under 500 nM.
The molecule `Cc1ccc(/C=C/C(=O)N[C@@H](Cc2ccccc2)C(=O)N[C@H](C=O)C[C@@H]2CCNC2=O)cc1` registered a CC50 in data set [1] of over 25000 nM. The EC50 in data set [2] turned out to be 26 nM. Besides, the IC50 in [3] is under 500 nM. For the same molecule, the result in data set [5] was Active. In addition, the selectivity ratio in data set [4] is over 1000.
In data set [1], `CCOC(=O)/C=C/[C@H](C[C@@H]1CCNC1=O)NC(=O)[C@H](Cc1ccccc1)NC(=O)/C=C/c1ccc(N(C)C)cc1` came in with a CC50 of 21400 nM. Moreover, in data set [2], the concentration for a half-maximal effect (EC50) turned out to be 2900 nM. The IC50 in data set [3] came out at 8200 nM. Besides, the Ki in data set [6] is 2600 nM. Moreover, in data set [7], the Kinact stood at 0.077 min⁻¹.
For `CCOC(=O)/C=C/[C@H](C[C@@H]1CCNC1=O)NC(=O)[C@H](Cc1ccccc1)NC(=O)/C=C/c1ccc2c(c1)OCO2`, the CC50 in [1] is over 25000 nM. In addition, the EC50 in data set [2] worked out at 1800 nM. Besides, the IC50 in [3] amounted to 10600 nM.
As to `CCOC(=O)/C=C/[C@H](C[C@@H]1CCNC1=O)NC(=O)[C@H](Cc1ccccc1)NC(=O)/C=C/c1ccccc1`, in data set [1], it took 8000 nM to reach half-maximal cytotoxicity (CC50). Further, in [2], the EC50 came to 1300 nM. Besides, the IC50 in data set [3] was found to be 10000 nM.
In [1], `O=C[C@H](C[C@@H]1CCNC1=O)NC(=O)[C@H](Cc1ccccc1)NC(=O)OCc1ccccc1` had a half-maximal cytotoxic concentration (CC50) of 23600 nM. Besides, in [2], the EC50 turned out to be 31 nM. The IC50 in [3] is under 500 nM.
For `CCOC(=O)/C=C/[C@H](C[C@@H]1CCNC1=O)NC(=O)[C@@H](CC(=O)[C@@H](NC(=O)c1cc(C)on1)C(C)C)Cc1ccc(F)cc1` [RUPINTRIVIR], the EC50 in data set [8] stood at 43 nM; in data set [9] it was 15 nM.
For the molecule `O=C[C@H](C[C@@H]1CCNC1=O)NC(=O)[C@H](Cc1ccccc1)NC(=O)/C=C/c1ccccc1`, the CC50 in data set [1] was over 25000 nM. Moreover, the EC50 in [2] is 96 nM. Besides, the IC50 in data set [3] is under 500 nM.
